# From the RNAGym collection of RNA variant scans (doi:10.1038/nmeth.2970)
# B1: NELF-E aptamer (parent)
# chain: CCCAACGACUGCCGAGCGAGAUUACGCUUGAGCGCCCCACUGAGGAUGCCCACGGGCGAUUGGGGCACGG
# Variants of: B1
# Experiment: HiTS-RAP
# Conditions: with NELF-E (Drosophila)
# In short: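 Aptamer DNA templates bearing a T7 promoter and a ter site were sequenced on an Illumina GAIIx flowcell. T7 RNA polymerase then transcribed them in situ, and GST-Tus halted transcription over 30 minutes at 37°C. After a 30-minute room-temperature equilibration with NELF-E-mOrange at 0.064 to 1000 nM in HEPES binding buffer, clusters were imaged, using only the first binding curve. Intensities normalised to sequencing intensity were averaged per sequence and fitted with weighted Hill fits to give Kd, retaining only fits whose variance stayed under 1,000,000.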
row,Variant,Kd [nM]
1,C13G G16A,6.87
2,C13G G16U,6.25
3,G16U A39U,23.5
4,G16U A39G,8.49
5,G16A U23G,6.04
6,G14U G48A,13.2
7,C13G G34A,8.12
8,C13G G34U,5.43
9,A15U A24G,6.86
10,C13U A15U,4.83
11,G16U C17U,6.11
12,G16U C17G,5.95
13,G16A C17G,6.2
14,G16U A67U,10.1
15,G16U A67G,5.58
16,G16U G20U,7.39
17,C13G G55U,7.38
18,C13G G55A,6.77
19,C13G G55C,7.94
20,C13G G48U,6.97
21,C13G G48A,11
22,C13G G14C,7.7
23,C13G G14A,6.02
24,C13G G14U,5.85

row,Variant,Kd [nM]
1,G14A G54A,12.4
2,G14A C53U,4.16
3,A15G C17G,5.93
4,G14A A15G,6.1
5,G14A A15C,4.43
6,G14A A15U,5.39
7,G16A A24G,6.88
8,C13G U47G,6.66
9,C13G U47A,11.8
10,G14A C57U,6.72
11,C13A U22G,5.85
12,G16A U29G,5.1
13,G14U U29G,6.2
14,G14U U29C,7.48
15,G14U U29A,5.7
16,C13G,4.88
17,C13U,4.41
18,G16U A24G,7.15
19,C17A,4.3
20,C17G,5.02
21,C13U U28C,6.27
22,C13U C57U,4.06
23,G14U G18A,6.29
24,G14U G18U,7.17

row,Variant,Kd [nM]
1,C13A G20U,7.23
2,G14A U41G,5.69
3,G14U C38U,9.69
4,G14A C17U,5.62
5,G14A C17G,5.98
6,G14U C40G,9.9
7,G14U C40U,53.4
8,G14U G64A,6.6
9,A15G U41G,5.7
10,C13G U41C,64.2
11,C13G U41A,83.4
12,C13G U41G,5.26
13,G16U A19U,5.21
14,G16U A19G,6.97
15,C13G G54U,7.78
16,C13G G54A,13.8
17,G16U U22G,6.64
18,G14U G56A,9.7
19,G14U G56U,7.18
20,G14U G34U,5.16
21,G14U G34A,6.18
22,C13G C49U,31.9
23,G16A U22G,6.17
24,C13U G16U,6.59

row,Variant,Kd [nM]
1,G14U A52U,15.8
2,C13G G30U,6.03
3,C13G G30A,4.93
4,G16U U23G,5.85
5,G16U G64A,7.51
6,G14A A21G,6.08
7,C13G C27U,4.45
8,G14U C37U,21.2
9,G14A A39G,9.46
10,G14A A39U,31
11,C13G C40G,5.72
12,G14U G54A,12.6
13,C13U G64A,8.04
14,G14U G63U,12.8
15,G14U G63A,11.9
16,G14A G55U,8.79
17,C13G U61C,73.4
18,C13G U61A,38.3
19,C13G U61G,7.74
20,G16U G18A,7.17
21,G14A A24G,5.71
22,G14A A67G,5.51
23,G14A A67U,6.56
24,G14U G20U,6.93

row,Variant,Kd [nM]
1,G14U G20A,6.93
2,G14A C33U,6.15
3,G14A U28C,7.17
4,A15G A24G,6.12
5,G14A A52G,4.13
6,G14U C36U,8.6
7,C13G G64C,5.83
8,C13G G64A,6.69
9,C13G G64U,8.93
10,G14U G16A,6.74
11,G14U G16U,7.62
12,G14A G20U,5.9
13,A15U C57U,14.3
14,G14U C25U,7.71
15,G14U C25G,8.18
16,A15U A67G,4.18
17,C13U A52G,3.79
18,C13U A52U,10.1
19,G14A U23G,5.88
20,G14U U22C,5.6
21,G14U U22G,6.53
22,C13G G42U,5.35
23,C13G G42A,49
24,C17G A21G,6.68

row,Variant,Kd [nM]
1,G14U A24G,6.51
2,G14A A31G,5.95
3,C13U A67U,3.81
4,G14A U29A,4.86
5,G14A U29C,4.73
6,G14A U29G,5.42
7,G14A G18A,5.3
8,G14A U61A,30.3
9,C13G U29G,4.95
10,C13G U29C,4.94
11,C13G U29A,4.9
12,C13G C17G,4.68
13,C13G C17U,5.43
14,G16U G34A,9.22
15,G16U G63A,15.2
16,C13G A21G,4.63
17,C13G A21U,5.52
18,G16U A21U,6.82
19,G16U A21G,5.22
20,C13G U22C,4.85
21,C13G U22G,5.27
22,G14U U28G,9.45
23,C13A U23G,5.96
24,G16U U29G,6.38

row,Variant,Kd [nM]
1,G16U U29C,6.55
2,G14U A46G,57.2
3,C13G C38U,6.55
4,C17G A39G,8.44
5,C13G U23A,5.32
6,C13G U23C,5.7
7,C13G U23G,5.29
8,G14C,5.95
9,G14U,5.68
10,G14A,4.94
11,C13G U28A,4.22
12,C13G U28C,8.82
13,C13G U28G,6.99
14,G16U U28G,6.45
15,C13G A39U,19
16,C13G A39G,9.58
17,G16U A31G,8.32
18,G16U A31U,6.75
19,G14U C35U,10.1
20,C17A U23G,5.06
21,G14U A67U,6.23
22,G14U A67G,6.8
23,G16U U61A,33.3
24,G16U U61C,77.5

row,Variant,Kd [nM]
1,A15U U41G,6.49
2,A15U U41C,82.7
3,G14U U23G,6.29
4,G14U A31G,7.27
5,A15G U22G,5.78
6,A15U A19G,9.2
7,C13G A52U,16.9
8,C13G A52G,4.96
9,C13U A24G,5.12
10,C13U G20U,7.13
11,C13G C35U,14.4
12,G14U U41A,51.7
13,G14U U41G,6.33
14,G16U C37U,21.9
15,G16U G65U,7.8
16,G16U G30A,4.95
17,C13G C51U,6.36
18,G14U G62A,19.1
19,C13G G62U,7.22
20,C13G G62A,32.4
21,C13U G54A,8.87
22,C13G A15G,6.03
23,C13G A15U,6.13
24,A15U U60C,10.7

row,Variant,Kd [nM]
1,A15U G16U,8.03
2,C17G A43G,9.66
3,G14A C51U,7.06
4,G14U C17G,6.27
5,G14U C17U,6.1
6,C13U A19U,5
7,C13U A19G,6.42
8,G16U C57U,8.22
9,C13G A67G,5.62
10,C13G A67U,7.5
11,G16U G55A,7.53
12,G16U G55U,8.69
13,G14U A19G,6.25
14,G14U A19U,7.38
15,A15C,4
16,A15U,5.65
17,A15G,4.77
18,C13G C66U,5.32
19,G14U A15U,6.94
20,G14U A15G,6.08
21,G16U C66U,5.92
22,G16A,5.27
23,G16C,4.81
24,G16U,5.88

row,Variant,Kd [nM]
1,C13U U22G,5.14
2,G16A U41G,6.55
3,A15G U23G,5.24
4,G14A U22G,5.03
5,G14A U22C,5.13
6,C13G G32A,4.64
7,C13U G26A,4.43
8,G14U G55U,9.69
9,G14U G55A,7.48
10,A15U G20U,7.81
11,C13G C50U,14.7
12,C13U U29G,5.14
13,G16U C25G,7.48
14,G14U A21G,6.69
15,G14U A21U,6.73
16,G14C U29G,5.67
17,G14U G65A,6.7
18,G14U G65U,8.73
19,C13G A31G,7.08
20,C13G A31U,5.78
21,A15G U29G,5.98
22,C13G G26A,4.79
23,C13G G26U,5.51
24,C13G G65U,6.4

row,Variant,Kd [nM]
1,C13G G65A,5.31
2,G14A A19U,4.56
3,G14A A19G,5.88
4,G16U G54A,16.2
5,C13G A24U,7.79
6,C13G A24G,5.57
7,C13G C53U,3.49
8,C13G C53G,7.39
9,A15G A21G,5.12
10,C13G G45U,6.75
11,G14A G30A,5.61
12,A15U U29G,6.83
13,A15U U29A,5.96
14,C13U G55A,5.87
15,G14A A43G,9.58
16,G14U A39G,9.72
17,G14U A39U,32.5
18,C17G A31G,5.92
19,C13U G34A,6.99
20,C13G A59U,42.1
21,C13G A59G,12.2
22,C13G G63U,7.98
23,C13G G63A,20.2
24,G14U A43U,84.4

row,Variant,Kd [nM]
1,G14U A43G,116
2,A15U U23G,5.84
3,C13U G14U,5.39
4,G16U A52G,4.81
5,G16U A52U,19.7
6,C17G C25U,5.39
7,C17G C25G,4.76
8,C13U U23G,4.9
9,C13U A39U,20.4
10,C13U A39G,7.82
11,C17G C33U,5.64
12,C13U C37U,7.46
13,G16U G42A,36.6
14,A15U G34A,11.8
15,G14U G26A,5.3
16,G14U G26U,6.16
17,G14A G16U,6.52
18,G14A G16A,6.86
19,G16U G56A,13.2
20,C13G C36G,6.08
21,C13G C36U,7.49
22,G16U U41G,6.39
23,G16U U41C,76.2
24,A15G A19G,6.95

row,Variant,Kd [nM]
1,C13G C57U,6.43
2,C13A A24G,9.1
3,C13U C25G,4.69
4,C17G A24G,5.52
5,C13G G18U,6.2
6,C13G G18A,5.31
7,G16U G26A,4.92
8,G16U G26U,7.33
9,C13A U29G,5.66
10,C13U C17U,4
11,C13U C17G,5.11
12,C13G C25U,5.55
13,C13G C25G,5.76
14,G16A G20U,7.98
15,C13G A43G,15.3
16,C13G A43U,27.8
17,A15U C17G,7.12
18,C13G G20U,6.39
19,C13G G20A,7.5
20,G14A G63A,12
21,G14U C57U,5.72
22,C13G C33U,5.79
23,C13G C33G,6.05
24,C13U A31G,5.17

row,Variant,Kd [nM]
1,C13G A46U,87.3
2,C13G A46G,47.3
3,C17G A19G,5.02
4,C17G A19U,7.26
5,C13G U60C,8.4
6,C13G U60G,5.12
7,A15G G16U,5.48
8,A15G G16A,8.29
9,A15U U22G,6.74
10,G14U U61C,86.8
11,G14U U61A,36
12,C13G G56A,6.97
13,C13G G56U,4.87
14,C13G C37G,6.46
15,C13G C37A,21.7
16,C13G C37U,10.3
17,G14U U47A,9.21
18,G14U C33U,5.15
19,C13G A19U,4.52
20,C13G A19G,5.43
21,C13U U41G,5.56
22,C17G A67G,5.71
